Screens from PubChem.
Compounds with a hit are over-represented: about 4.9% of the library has one in this group of screens.
STAT3 blocker: inhibitors of IL-6 induced STAT3 signaling. U3A cells, IL-6 STAT3-luciferase reporter, luminescence; host cell line lacks STAT1. inhibition, % at 5.5 µM. 190,000 compounds, 0.89% hits. AID 862;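 active = inhibition above the mean inhibition across all screened compounds plus 3 SD, cut at about 44% in these data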
NF-kB neuron act: raises NF-kB expression in human neuronal cells; NF-kB reporter expression; active compounds read high; fold change at 12.5 µM; 190,000 compounds, 1.6% hits; AID 1239; in the data active = fold change above about 3.3
STAT1 inh: STAT1 signaling inhibition. NIH 3T3 STAT1-luciferase reporter, IFN-gamma, luminescence. inhibition, % at 5.5 µM. 200,000 compounds, 0.35% hits;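 active = inhibition above a set limit, the mean inhibition across all tested compounds plus 3 SD, cut at about 34% in these data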
STAT3 activator: activators of IL-6 induced STAT3 signaling | activation (% of control), % at 5.6 µM | 190,000 compounds, 0.91% hits | U3A cells, IL-6 STAT3-luciferase reporter, luminescence; 100% = signal with IL-6 EC80 alone | AID 871;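 active = activation above the screen-wide mean of compound activation plus 3 SD, cut at about 130% in these data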
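Material: human STAT1-deficient U3A cells with stable STAT3-luciferase reporter / Probe or stimulus: IL-6 stimulus at 33 ng/mL final / Schedule: 1 h compound pre-exposure, 6 h IL-6 stimulation, 37 °C / Technique: luminescence / Read-out basis: percent of IL-6-only median luminescence / Control set: IL-6-only high control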
STAT1 act: activators of IFN-gamma induced STAT1 signaling. NIH 3T3 STAT1-luciferase reporter, luminescence; 100% = IFN-gamma alone, no compound. activation (% of control), % at 5.5 µM. 200,000 compounds, 2.6% hits. AID 932;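 active = activation above the screen-wide mean activation plus 3 SD, cut at about 130% in these data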
APP 5'UTR act: activates APP 5'UTR luciferase reporter | SH-SY5Y APP 5'UTR luciferase reporter, luminescence; zero percent = DMSO vehicle wells | activation, % at 2 µM | 190,000 compounds, 1% hits | AID 1276;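 active = activation above a set limit, based on mean plus 3 SD of controls, cut at about 140% in these data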
STAT1 activ conf: STAT1 activation, confirmation assay. shares compounds with STAT1 act. NIH 3T3 STAT1-luciferase reporter, IFN-gamma potentiation, luminescence; 100% = IFN-gamma EC80 alone, no compound. activation (% of control), % at 5.7 µM. 1,200 compounds, 97% hits. AID 1262;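 active = activation above a set limit carried over from the earlier primary STAT1 screen, cut at about 140% in these data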
NFkB act STAT1ct: activates NF-kappaB, counter-screen to STAT1 activators. 1,200 compounds, 43% hits. HEK293T NF-kB luciferase reporter, TNF-alpha stimulated, luminescence; 100% = TNF-alpha with vehicle only. activation (% of control), % at 5.7 µM. shares compounds with STAT1 act;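 active = activation above the mean of solvent-only control wells plus 3 SD, set per campaign, cut at about 130% in these data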;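 note: TNF-alpha given at a submaximal dose yielding about 80% of full reporter signal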
STAT3 act STAT1c: human STAT3 activation in STAT1 activator counter-screen | shares compounds with STAT1 act | U3A cells STAT3-luciferase reporter, IL-6, luminescence; cells lack STAT1; 100 = IL-6 alone, no compound effect | activation (% of control), % at 5.7 µM | 1,200 compounds, 46% hits | AID 1316;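 active = activation above the solvent-only control well mean plus 3 SD, set per plate batch, cut at about 110% in these data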;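 note: higher means more STAT3 reporter activation so hits are non-selective activators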
Hits are given with their value; - = inactive; . = no result given.

SMILES | STAT3 blocker | NF-kB neuron act | STAT1 inh | STAT3 activator | STAT1 act | APP 5'UTR act | STAT1 activ conf | NFkB act STAT1ct | STAT3 act STAT1c
COc1cccc(-c2nc3ccccc3s2)c1 | - | 7.8 | - | - | 156.4 | 142.8 | 206.6 | - | 118.5
CCOC(=O)C1=C(C)NC(C)=C(C(=O)OCC)C1c1ccc(O)cc1 | - | - | - | - | - | - | . | . | .
Cc1sc2nc3c4ccccc4c(NCc4ccco4)nn3c(=O)c2c1C | - | 3.75 | - | - | 156.6 | 135.9 | 207.9 | 154.9 | 114.4
Cc1cccn2cc(COc3ccc(-c4ccccc4)cc3)nc12 | - | - | - | - | 162.0 | - | 165.0 | - | 114.8
O=C(Nc1ccc2c(c1)OCCO2)c1cccs1 | - | 5.2 | - | - | 153 | 142 | 173 | - | -
O=C(Nc1ccc(N2CCOCC2)c(Cl)c1)c1cccnc1Cl | - | - | - | - | - | - | . | . | .
COC(=O)c1ccc(C(=O)OC)c(-n2c(=O)c3ccccc3c3ccccc3c2=O)c1 | - | - | - | - | - | - | . | . | .
COc1ccc(C(=O)N/C(=C/c2cccs2)c2nc3ccccc3[nH]2)cc1OC | - | - | - | - | - | - | . | . | .
CCC(C)NC(=O)c1cc2cc3ccc(OC)cc3nc2s1 (stereo not drawn) | - | 5 | - | - | 153 | 214 | 252 | - | -
COc1ccc([N+](=O)[O-])cc1NC(=O)c1ccc(-n2nc(C)cc2C)cc1 | - | - | - | - | - | - | . | . | .
CCCC(=O)OCC(=O)Nc1ccc(N=Nc2ccccc2)cc1 | - | 4.7 | - | - | 155 | - | 189 | 137 | 117
O=C(CC(NC(=O)C(F)(F)F)c1ccccc1)Nc1nnc(CCc2ccccc2)s1 (stereo not drawn) | - | - | - | - | - | - | . | . | .
CC(=O)N1CCN(c2ccc(NCc3ccc(C)s3)cc2)CC1 | - | - | - | - | - | . | . | . | .
Brc1ccccc1/C=N/Nc1ccc2ccccc2n1 | - | 9.4 | - | - | 158 | - | 191 | - | 146
Cc1cc(C(=O)COC(=O)c2cc(Cl)ccc2N)c(C)n1Cc1ccco1 | - | - | - | - | 156 | 171 | 185 | - | 115
O=C(COc1ccccc1Cl)Nc1ccc(Cl)cn1 | - | 6.84 | - | - | 150.8 | 198.0 | 198.3 | - | -
O=C(Nc1nc(-c2cccs2)cs1)c1ccco1 | - | 3.61 | - | - | 158.8 | 195.7 | 172.9 | 134.1 | -
Cc1cccc(-c2cc(N)n(-c3ccccc3)n2)c1 | - | 5.5 | - | - | 174 | 152 | 185 | 145 | 113
C=CCN1C=CC(=C/C=C(/C#N)C(=O)OCC)C=C1 | - | 4.6 | - | - | 175 | 143 | 210 | 133 | 117
Cc1ccc(Cc2cnc(NC(=O)c3cccs3)s2)cc1 | - | 7.1 | - | - | 171 | 170 | 219 | 143 | 133
COc1ccc(C(=O)Nc2nc3ccccc3s2)cc1OC | - | 3.6 | - | - | 174 | 139 | 227 | 155 | 114
O=C(CCc1nnc(C2CCCCC2)o1)N1CCN(c2ccccc2F)CC1 | - | - | - | - | 163 | - | 172 | 137 | 117
O=C(Nc1nc2ccccc2s1)c1ccc(OCC2CCCO2)cc1 (stereo not drawn) | - | - | - | - | 177 | - | 248 | - | -
COc1cc(SC)ccc1C(=O)Nc1ccc(C)cc1C | - | 4 | - | - | 153 | - | 189 | - | -
Cc1coc2c1C(=O)C(=O)c1c-2ccc2c1CCCC2(C)C | . | - | - | . | - | - | . | . | .
SMILES | STAT3 blocker | NF-kB neuron act | STAT1 inh | STAT3 activator | STAT1 act | APP 5'UTR act | STAT1 activ conf | NFkB act STAT1ct | STAT3 act STAT1c
CCCCNC(=O)CSc1nc2ccsc2c(=O)n1CCCC(=O)NCCc1ccc(S(N)(=O)=O)cc1 | - | - | - | - | - | - | . | . | .
CC(=O)OCC(=O)Nc1ccc(N=Nc2ccccc2)cc1 | - | 4.9 | - | - | 162 | - | 190 | 135 | 114
C(=N\N=C\c1cccnc1)/c1cccnc1 | - | - | - | - | - | - | . | . | .
CC(=O)N1CCN(c2ccc(Nc3ncnc4c3oc3ccccc34)cc2)CC1 | - | - | - | - | - | . | . | . | .
Cc1ccc2nc(NC(=O)CCCc3nc4ccccc4s3)sc2c1 | - | - | - | - | - | - | . | . | .
CC(=O)c1ccccc1OC(=O)COc1ccc(Cl)cc1C | - | - | - | - | - | - | . | . | .
Cc1occc1C(=O)Nc1ccc2ccccc2c1 | - | 9.3 | - | - | 156 | 164 | 207 | - | 152
C=CCc1cccc(C=Nc2cc(Br)ccc2O)c1O | - | - | - | - | - | - | . | . | .
Fc1ccc(/C=N/Nc2ccccn2)cc1 | - | - | - | - | - | - | . | . | .
COc1cc(/C=C(\C#N)c2ccccn2)ccc1OCc1ccccc1 | - | - | - | - | - | - | . | . | .
Cc1ccnc(NC(=O)c2sc3ccccc3c2Cl)c1 | - | 3.6 | - | - | 165 | 148 | 130 | - | -
O=C(NNC(=S)NC1CCCCC1)c1ccc2c(c1)OCO2 | - | - | - | - | - | - | . | . | .
O=C(NCCc1cn2ccccc2n1)c1cc(COc2ccc3ncccc3c2)on1 | - | - | - | - | - | - | . | . | .
O=C(Nc1ccc(-c2noc(-c3cccs3)n2)cc1)c1cccnc1 | - | 3.8 | - | - | 157 | - | 197 | 136 | -
Cc1ccccc1C(=O)O/N=C1\CCS(=O)(=O)c2sccc21 | - | 5.8 | - | - | 220 | - | 225 | 146 | 111
Cn1nc(CSc2ccccc2)c(C=O)c1Cl | - | - | - | - | - | - | . | . | .
O=C(Nc1cccnc1)c1cc2c(ccc3ccccc32)o1 | - | 5.29 | - | - | 177.4 | 220.1 | 259.5 | 143.8 | 110.8
N/C(=N\OC(=O)COc1ccccc1)c1ccc(Cl)cc1 | - | - | - | - | - | - | . | . | .
CCC1COC(c2cccn2Cc2ccccc2Cl)=N1 (stereo not drawn) | - | - | - | - | - | - | . | . | .
O=S(=O)(c1ccc(Cl)cc1)N1CCN=C1SCc1ccc(Cl)c(Cl)c1 | - | - | - | - | - | - | . | . | .
Cc1ccnc(NC(=O)Nc2ccc(Br)cc2Cl)c1 | - | - | - | - | 167.5 | 164.9 | 256.8 | - | -
COc1cccc(CC2(CO)CCCN(Cc3ccc4c(c3)OCCO4)C2)c1 (stereo not drawn) | - | - | - | - | - | - | . | . | .
